Laboratory results: ChEMBL document CHEMBL5120856, “New salicylic acid derivatives, double inhibitors of glycolate oxidase and lactate dehydrogenase, as effective agents decreasing oxalate production” (Eur J Med Chem, 2022)
The source made the active and inactive calls. The rule behind the calls is not given here.

Tests used:
[1] = Inhibition of GO/LDHA in hyperoxaluric-primary hepatocyte isolated from Grhpr-knockdown PH2 C57BL/6 mouse measured at 48 hrs in the presence of 10 mM glycolate; format: cell-based
Procedure, shortened: (§1)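 Grhpr-/- hepatocytes with 10 mM glycolate; eight inhibitor concentrations per replicate; colorimetric extracellular oxalate at 24 or 48 h; EC50 as mean of three/four replicates ± SD.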

[2] = Toxicity in Agxt1 knockdown PH1 C57BL/6 mouse assessed as clinical signs of toxicity at 20 mg/kg, po administered for 5 days; format: organism-based; settings: in vivo, pH 1, 20 mg/kg, 120 h, time 5 day
Procedure, shortened: (§2)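 Ten male Agxt1-/- mice dosed orally at 20 mg/kg daily for 5 days; 24-h urine oxalate (creatinine-normalized) and glycolate compared with pre-treatment baseline; clinical signs of toxicity monitored; mean ± SE.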

[3] = Inhibition of GO/LDHA in hyperoxaluric-primary hepatocyte isolated from Hoga1-knockdown PH3 C57BL/6 mouse measured at 48 hrs in the presence of hydroxyproline; format: cell-based
Procedure, shortened: (§3)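 Hoga1-/- hepatocytes with 10 mM hydroxyproline; eight inhibitor concentrations per replicate; colorimetric extracellular oxalate at 24 or 48 h; EC50 as mean of three/four replicates ± SD.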

[4] = test system: Hepatocyte; experiment: Inhibition of GO/LDHA in hyperoxaluric-primary hepatocyte isolated from Grhpr-knockdown PH2 C57BL/6 mouse assessed as reduction in relative oxalate output at 10 uM measured at 24 hrs in the presence of glycolate relative to control; format: cell-based; design: scale not given: the % may be the effect or the level left
Procedure, shortened: (§4)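 Grhpr-/- mouse primary hepatocytes cultured with 10 mM glycolate, inhibitor at 10 μM; extracellular oxalate determined colorimetrically at 24 and 48 h post-treatment, expressed relative to untreated medium (RO); negative RO means below detection limit; three/four replicates, mean ± SD.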

[5] = test system: Hepatocyte; experiment: Inhibition of GO/LDHA in hyperoxaluric-primary hepatocyte isolated from Agxt1 knockdown PH1 C57BL/6 mouse assessed as reduction in relative oxalate output at 10 uM measured at 24 hrs in the presence of glycolate relative to control; format: cell-based; design: scale not given: the % may be the effect or the level left
Procedure, shortened: (§5)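 Agxt1-/- mouse primary hepatocytes cultured with 5 mM glycolate, inhibitor at 10 μM; extracellular oxalate measured by colorimetric kit 24 and 48 h after inhibitor addition; relative oxalate = oxalate with inhibitor over oxalate without inhibitor; negative values mean below detection limit; mean of three/four replicates ± SD.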

[6] = test system: Hepatocyte; experiment: Inhibition of GO/LDHA in hyperoxaluric-primary hepatocyte isolated from Hoga1-knockdown PH3 C57BL/6 mouse assessed as reduction in relative oxalate output at 10 uM measured at 24 hrs in the presence of hydroxyproline relative to control; format: cell-based; design: scale not given: the % may be the effect or the level left
Procedure, shortened: (§6)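 Hoga1-/- mouse primary hepatocytes challenged with 10 mM hydroxyproline, inhibitor 10 μM; extracellular oxalate measured by colorimetric kit 24 and 48 h after dosing, given as ratio to oxalate without inhibitor; negative values are below detection limit; mean of three/four replicates ± SD.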

[7] = Inhibition of GO/LDHA in hyperoxaluric-primary hepatocyte isolated from Agxt1 knockdown PH1 C57BL/6 mouse measured at 48 hrs in the presence of 5 mM glycolate; format: cell-based
Procedure, shortened: (§7)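 Agxt1-/- hepatocytes with 5 mM glycolate; eight inhibitor concentrations per replicate; extracellular oxalate measured colorimetrically at 24 or 48 h; EC50 as mean of three/four replicates ± SD.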

[8] = test system: Hepatocyte; experiment: Cytotoxicity against hyperoxaluric-primary hepatocyte isolated from Agxt1-knockdown PH1 C57BL/6 mouse assessed as cell death at 10 uM by MTS assay; format: toxicity, cell-based; settings: hepatocytes, Agxt1-knockdown PH1, 10 µM
Procedure, shortened: (§8)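 Primary hepatocytes from Agxt1-/- (PH1, 5 mM glycolate), Grhpr-/- (PH2, 10 mM glycolate) or Hoga1-/- (PH3, 10 mM hydroxyproline) mice, incubated with inhibitor at 10 μM; viability followed through the oxalate assay by MTS tetrazolium method.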

[9] = target: T1, 2-Hydroxyacid oxidase 1 (Mus musculus, UniProt Q9WU19); experiment: Inhibition of N-terminal His-tagged mouse recombinant glycolate oxidase expressed in Escherichia coli BL21 (DE3) cells using glycolate as substrate preincubated for 10 mins followed by substrate addition and measured after 10 mins by Amplex red and horseradish peroxidase based fluorescence assay
T1 sequence (Q9WU19 whole entry): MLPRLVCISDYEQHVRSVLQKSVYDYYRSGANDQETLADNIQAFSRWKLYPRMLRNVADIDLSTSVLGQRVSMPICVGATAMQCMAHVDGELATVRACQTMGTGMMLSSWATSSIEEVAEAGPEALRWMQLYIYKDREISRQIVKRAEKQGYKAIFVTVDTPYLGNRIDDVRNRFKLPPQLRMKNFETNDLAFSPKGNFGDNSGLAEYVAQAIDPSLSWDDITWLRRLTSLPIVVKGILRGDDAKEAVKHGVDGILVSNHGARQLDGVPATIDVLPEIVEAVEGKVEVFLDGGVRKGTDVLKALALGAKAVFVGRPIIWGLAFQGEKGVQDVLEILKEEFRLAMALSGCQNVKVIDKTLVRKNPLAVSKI

[10] = target: T2, L-lactate dehydrogenase B chain (Homo sapiens, UniProt P07195); experiment: Mixed inhibition of human recombinant LDHB assessed as inhibition constant using varying concentration of pyruvate as substrate preincubated for 10 mins followed by substrate addition and measured every 60 sec for 10 mins in the presence of NADH by fluorescence assay
[11] = target: T2, L-lactate dehydrogenase B chain; experiment: Inhibition of human recombinant LDHB using pyruvate as substrate preincubated for 10 mins followed by substrate addition and measured every 60 sec for 10 mins in the presence of NADH by fluorescence assay
[12] = Toxicity in Agxt1 knockdown PH1 C57BL/6 mouse assessed as tolerance at 20 mg/kg, po administered for 5 days; format: organism-based; settings: in vivo, pH 1, 20 mg/kg, 120 h, time 5 day; procedure, shortened: as §2
[13] = Inhibition of GO/LDHA in hyperoxaluric-primary hepatocyte isolated from Agxt1 knockdown PH1 C57BL/6 mouse measured at 24 hrs in the presence of 5 mM glycolate; format: cell-based; procedure, shortened: as §7
[14] = test system: Hepatocyte; experiment: Cytotoxicity against hyperoxaluric-primary hepatocyte isolated from Grhpr-knockdown PH2 C57BL/6 mouse assessed as cell death at 10 uM by MTS assay; format: toxicity, cell-based; settings: hepatocytes, Grhpr-knockdown PH2 (primary hyperoxaluria type 2); procedure, shortened: as §8
[15] = test system: Hepatocyte; experiment: Inhibition of GO/LDHA in hyperoxaluric-primary hepatocyte isolated from Agxt1 knockdown PH1 C57BL/6 mouse assessed as reduction in extracellular oxalate concentration at 10 uM measured at 48 hrs in the presence of glycolate relative to control; format: cell-based; design: scale not given: the % may be the effect or the level left; procedure, shortened: as §5
[16] = test system: Mus musculus; experiment: In vivo inhibition of GO/LDHA in Agxt1 knockdown PH1 C57BL/6 mouse assessed as increase in urine glycolate level at 20 mg/kg, po administered for 5 days relative to control; format: functional, organism-based; settings: time 5.0 day; procedure, shortened: as §2
[17] = test system: Hepatocyte; experiment: Inhibition of GO/LDHA in hyperoxaluric-primary hepatocyte isolated from Hoga1-knockdown PH3 C57BL/6 mouse assessed as reduction in relative oxalate output at 10 uM measured at 48 hrs in the presence of hydroxyproline relative to control; format: cell-based; design: scale not given: the % may be the effect or the level left; procedure, shortened: as §6
[18] = target: T1, 2-Hydroxyacid oxidase 1; experiment: Non-competitive mixed inhibition of N-terminal His-tagged mouse recombinant glycolate oxidase expressed in Escherichia coli BL21 (DE3) cells assessed as inhibition constant using varying concentration of glycolate as substrate measured every 60 sec for 15 mins by Amplex red and horseradish peroxidase based fluorescence assay
[19] = Inhibition of GO/LDHA in hyperoxaluric-primary hepatocyte isolated from Hoga1-knockdown PH3 C57BL/6 mouse measured at 24 hrs in the presence of hydroxyproline; format: cell-based; procedure, shortened: as §3
[20] = target: T3, 2-Hydroxyacid oxidase 1 (Mus musculus) (UniProt Q9WU19); experiment: Non-competitive mixed inhibition of N-terminal His-tagged mouse recombinant glycolate oxidase expressed in Escherichia coli BL21 (DE3) cells assessed as decrease in Vmax with increase in apparent Km using glycolate as substrate upto 60 microM
T3 sequence (whole entry): T1 sequence (Q9WU19 whole entry)

[21] = In vivo inhibition of GO/LDHA in Agxt1 knockdown PH1 C57BL/6 mouse assessed as decrease in urine oxalate level at 20 mg/kg, po administered for 5 days relative to control; format: functional; design: scale not given: the % may be the effect or the level left; settings: time 5 day
Procedure, shortened: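 Agxt1-/- (PH1) mice, ten males, dosed orally at 20 mg/kg body weight once daily for 5 days. 24-h urine was collected, and oxalate was normalised to creatinine. Urine glycolate was also measured. Values are expressed as % of each animal's own basal pre-treatment excretion, which serves as the control, and are reported as mean ± SE.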

[22] = target: T2, L-lactate dehydrogenase B chain; experiment: Non-competitive inhibition of human recombinant LDHB assessed as inhibition constant using varying concentration of pyruvate as substrate preincubated for 10 mins followed by substrate addition and measured every 60 sec for 10 mins in the presence of NADH by fluorescence assay
[23] = test system: Hepatocyte; experiment: Inhibition of GO/LDHA in hyperoxaluric-primary hepatocyte isolated from Grhpr-knockdown PH2 C57BL/6 mouse assessed as reduction in relative oxalate output at 10 uM measured at 48 hrs in the presence of glycolate relative to control; format: cell-based; design: scale not given: the % may be the effect or the level left; procedure, shortened: as §4
[24] = Inhibition of GO/LDHA in hyperoxaluric-primary hepatocyte isolated from Grhpr-knockdown PH2 C57BL/6 mouse measured at 24 hrs in the presence of 10 mM glycolate; format: cell-based; procedure, shortened: as §1
[25] = test system: Hepatocyte; experiment: Cytotoxicity against hyperoxaluric-primary hepatocyte isolated from Hoga1-knockdown PH3 C57BL/6 mouse assessed as cell death at 10 uM by MTS assay; format: toxicity, cell-based; settings: hepatocytes, Hoga1-knockdown PH3, 10 µM; procedure, shortened: as §8
[26] = test system: HEK293; experiment: Cytotoxicity against HEK293 cells assessed as reduction in cell viability upto 50 uM measured after 48 hrs by MTT assay; format: toxicity, cell-based; settings: human, hek293, 48 h

T2 sequence (P07195 whole entry): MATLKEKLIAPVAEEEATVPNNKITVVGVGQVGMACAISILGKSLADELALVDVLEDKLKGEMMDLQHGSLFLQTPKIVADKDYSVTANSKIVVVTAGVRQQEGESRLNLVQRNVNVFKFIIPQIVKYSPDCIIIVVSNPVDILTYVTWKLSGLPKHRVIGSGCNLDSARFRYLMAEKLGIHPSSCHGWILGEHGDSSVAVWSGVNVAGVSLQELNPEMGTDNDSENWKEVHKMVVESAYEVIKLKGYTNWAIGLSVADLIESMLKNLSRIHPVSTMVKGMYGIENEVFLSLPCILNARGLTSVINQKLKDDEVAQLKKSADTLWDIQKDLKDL

C#CCNCc1ccc(-c2ccc(O)c(C(=O)O)c2)o1.N
EC50 [1]: 2700 nM
Activity [2]: Non-Toxic
EC50 [3]: 1900 nM
Activity [4]: 90%
Activity [5]: 90%
Activity [6]: 90%
EC50 [7]: 3.8 µM
Activity [8]: Non-Toxic
IC50 [9]: 8.1 µM
Ki [10]: 2000 nM
IC50 [11]: 11.8 µM
Activity [12]: Non-Toxic
EC50 [13]: 4 µM
Activity [14]: Non-Toxic
Activity [15]: 70%
Activity [16]: Active
Activity [17]: 70%
Ki [18]: 10.5 µM
EC50 [19]: 1700 nM
inhibition [20]: Active
Activity [21]: 50%
Ki [22]: 5.1 µM
Activity [23]: 70%
EC50 [24]: 1200 nM
Activity [25]: Non-Toxic
Activity [26]: Non-Toxic
